Legend:
CYP17 = target: T1, CYP17 (Homo sapiens, UniProt P05093); assay: Inhibition of human CYP17 expressed in Escherichia coli co-expressing rat NADPH-P450 reductase using progesterone as substrate at 2 uM relative to control; settings: probe progesterone
T1 sequence (P05093 whole entry): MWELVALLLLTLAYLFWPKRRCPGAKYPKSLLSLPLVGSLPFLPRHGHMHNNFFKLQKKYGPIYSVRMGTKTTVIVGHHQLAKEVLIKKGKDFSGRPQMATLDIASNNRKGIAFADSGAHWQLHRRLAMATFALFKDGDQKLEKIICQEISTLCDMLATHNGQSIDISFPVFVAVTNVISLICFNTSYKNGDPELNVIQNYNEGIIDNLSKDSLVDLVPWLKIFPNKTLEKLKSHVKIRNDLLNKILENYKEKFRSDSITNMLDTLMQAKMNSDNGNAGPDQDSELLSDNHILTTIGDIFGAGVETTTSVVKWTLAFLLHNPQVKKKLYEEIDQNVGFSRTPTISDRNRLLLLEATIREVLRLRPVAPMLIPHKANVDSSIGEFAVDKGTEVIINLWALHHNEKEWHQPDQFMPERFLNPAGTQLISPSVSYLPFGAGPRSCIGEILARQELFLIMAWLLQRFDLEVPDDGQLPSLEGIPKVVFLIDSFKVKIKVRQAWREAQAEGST
In short: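 Human CYP17 expressed in E. coli, co-expressing rat NADPH-P450 reductase. Progesterone substrate at 25 μM with NADPH cofactor. Test compound at 2 μM. Percent inhibition is the mean of at least three experiments (deviations <25%); values ≤5% are treated as not significant.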

[1] = target: T2, Cytochrome P450 11B2, mitochondrial (Homo sapiens, UniProt P19099); assay: Inhibition of human CYP11B2 expressed in hamster V79MZh cells using [1,2-3H]-11-deoxycorticosterone as substrate; assay type: cell-based
T2 sequence (P19099 whole entry): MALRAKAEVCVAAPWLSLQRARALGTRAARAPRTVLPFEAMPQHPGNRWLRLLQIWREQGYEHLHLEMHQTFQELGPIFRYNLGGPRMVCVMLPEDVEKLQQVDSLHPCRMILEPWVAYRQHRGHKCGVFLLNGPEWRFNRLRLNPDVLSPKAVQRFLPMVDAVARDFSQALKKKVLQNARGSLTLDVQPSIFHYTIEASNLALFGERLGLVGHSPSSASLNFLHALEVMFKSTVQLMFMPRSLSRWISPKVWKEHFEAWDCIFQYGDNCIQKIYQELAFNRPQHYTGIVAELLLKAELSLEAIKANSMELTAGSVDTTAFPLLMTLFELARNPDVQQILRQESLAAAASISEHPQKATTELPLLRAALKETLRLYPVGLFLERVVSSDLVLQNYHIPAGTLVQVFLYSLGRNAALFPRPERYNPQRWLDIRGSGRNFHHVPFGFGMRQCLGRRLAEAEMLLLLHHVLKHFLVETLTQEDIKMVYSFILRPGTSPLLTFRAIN
In short: (§1)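 V79MZh hamster fibroblasts expressing human CYP11B1 or CYP11B2 were incubated with [1,2-3H]-11-deoxycorticosterone (100 nM) plus inhibitor at a range of concentrations. The selectivity factor is IC50(CYP11B2)/IC50(CYP11B1).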

[2] = target: T3, Cytochrome P450 11B1, mitochondrial (Homo sapiens, UniProt P15538); assay: Inhibition of human CYP11B1 expressed in hamster V79MZh cells using [1,2-3H]-11-deoxycorticosterone as substrate; assay type: cell-based; in short: as §1
T3 sequence (P15538 whole entry): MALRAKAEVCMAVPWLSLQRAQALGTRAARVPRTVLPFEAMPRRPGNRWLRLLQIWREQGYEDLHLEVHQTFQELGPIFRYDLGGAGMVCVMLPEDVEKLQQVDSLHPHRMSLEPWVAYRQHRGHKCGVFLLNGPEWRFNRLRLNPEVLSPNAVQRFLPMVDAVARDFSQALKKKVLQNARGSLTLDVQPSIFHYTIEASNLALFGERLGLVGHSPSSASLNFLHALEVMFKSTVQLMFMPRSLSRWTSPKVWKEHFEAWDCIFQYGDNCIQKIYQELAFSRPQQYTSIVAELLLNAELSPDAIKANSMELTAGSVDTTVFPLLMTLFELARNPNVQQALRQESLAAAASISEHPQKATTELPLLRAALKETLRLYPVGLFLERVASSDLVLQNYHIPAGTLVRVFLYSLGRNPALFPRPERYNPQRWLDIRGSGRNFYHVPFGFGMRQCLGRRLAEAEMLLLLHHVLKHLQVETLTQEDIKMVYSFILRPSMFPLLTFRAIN

Homo sapiens = species: Homo sapiens; assay: Selectivity factor, ratio of IC50 for human CYP11B2 to IC50 for human CYP11B1
In short: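 V79MZh hamster fibroblasts expressing human CYP11B1 or CYP11B2 were incubated with [1,2-3H]-11-deoxycorticosterone (100 nM) plus inhibitor at a range of concentrations. […] The selectivity factor is IC50(CYP11B2)/IC50(CYP11B1).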

CYP19 (aromatase) = target: T4, CYP19 (aromatase) (Homo sapiens, UniProt P11511); assay: Inhibition of microsomal CYP19 in human placenta using [1beta-3H]-androstenedione as substrate at 2 uM by 3H2O method relative to control; settings: placental microsomes, probe [1beta-3H]-androstenedione
T4 sequence (P11511 whole entry): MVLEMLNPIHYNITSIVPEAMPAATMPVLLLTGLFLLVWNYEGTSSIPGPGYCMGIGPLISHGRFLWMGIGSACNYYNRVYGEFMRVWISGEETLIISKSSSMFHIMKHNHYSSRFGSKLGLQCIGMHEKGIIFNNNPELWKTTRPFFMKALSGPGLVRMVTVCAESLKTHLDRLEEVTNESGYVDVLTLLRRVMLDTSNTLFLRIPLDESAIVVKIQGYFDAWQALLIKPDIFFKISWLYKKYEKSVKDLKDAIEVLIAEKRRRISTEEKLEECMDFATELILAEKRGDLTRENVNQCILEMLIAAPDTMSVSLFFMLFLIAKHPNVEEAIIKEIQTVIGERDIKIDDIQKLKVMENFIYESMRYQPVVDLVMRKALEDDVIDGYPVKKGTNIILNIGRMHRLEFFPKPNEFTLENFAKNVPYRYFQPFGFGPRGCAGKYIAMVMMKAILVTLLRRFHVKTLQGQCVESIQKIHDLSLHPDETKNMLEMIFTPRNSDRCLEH
In short: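 Human placental microsomes as the CYP19 source, with [1β-3H]androstenedione at 500 nM. Activity read by 3H2O release. Compound at 2 μM. Percent inhibition is the mean of at least three experiments (deviations <25%); values ≤5% are not significant.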

[3] = Cytotoxicity against HEK293 cells after 24 hrs; assay type: cell-based; settings: human, read-out: LC50
In short: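 HEK 293 cells seeded at 2 × 10⁵ cells per well; compounds added 24 h after seeding at 1% final DMSO. Living cell mass determined after 24 h incubation; LC₅₀ calculated. Doxorubicin positive control, rifampicin negative control. Mean of more than three repeats.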

inhibition at 2 µM (CYP17) [%] | IC50 [1] [nM] | IC50 [2] [nM] | Ratio IC50 (Homo sapiens) | inhibition at 2 µM (CYP19 (aromatase)) [%] | SMILES | CC50 at 24 h [3] [µM]
3 |  |  |  |  | CC(C)(C(=O)c1cccnc1)c1cccnc1 [METYRAPONE] | 
 | > 5000 | > 5000 |  |  | c1ccc(-c2ccc(Nc3cccnc3)cn2)cc1 | 
 | 25 | 5 | 5.1 |  | COc1cncc(Cc2ccc(-c3ccccc3)nc2)c1 | 
 | 836 | 51 | 16.4 |  | Oc1cncc(Cc2ccc(-c3ccccc3)nc2)c1 | 
 | 220 | 151 | 1.5 |  | c1ccc2c(-c3ccc(C(C4CC4)n4ccnc4)cn3)cccc2c1 (configuration not stated) | 
 | 31 | 11 | 2.8 |  | c1cn(C(c2ccc(-c3ccsc3)nc2)C2CC2)cn1 (configuration not stated) | 
 | 4540 | 1710 | 2.7 |  | c1ccc(-c2ccc(Cn3ccnc3)nn2)cc1 | 
4 | 322 | 32 | 10.1 | 0 | c1ccc(-c2ccc(Cc3cccnc3)cn2)cc1 | 
 | 28 |  | 2.4 |  | CC(C)C(c1ccc(-c2ccccc2)nc1)n1ccnc1 (configuration not stated) | 
 |  |  |  |  | CO[C@H]1/C=C/O[C@@]2(C)Oc3c(C)c(O)c4c(O)c(c(/C=N/N5CCN(C)CC5)c(O)c4c3C2=O)NC(=O)/C(C)=C\C=C\[C@H](C)[C@H](O)[C@@H](C)[C@@H](O)[C@@H](C)[C@H](OC(C)=O)[C@@H]1C [RIFAMPIN] | > 100
 | 419 | 125 | 3.4 |  | Fc1cncc(Cc2ccc(-c3ccccc3)nc2)c1 | 
 | 151 | 21 | 9.1 |  | CC(c1ccc(-c2ccsc2)nc1)n1ccnc1 (configuration not stated) | 
 | 74 | 69 | 1.1 |  | c1ccc(-c2ccc(C(c3ccco3)n3ccnc3)cn2)cc1 (configuration not stated) | 
 | 656 | 68 | 9.7 |  | c1ccc2c(-c3ccc(Cn4ccnc4)cn3)cccc2c1 | 
 | 273 | 60 | 4.6 |  | CC(c1ccc(-c2cccc3ccccc23)nc1)n1ccnc1 (configuration not stated) | 
 | 0.5 | 1.3 | 0.4 |  | c1ccc(-c2cncc(Cc3ccc(-c4ccccc4)nc3)c2)cc1 | 

inhibition at 2 µM (CYP17) [%] | IC50 [1] [nM] | IC50 [2] [nM] | Ratio IC50 (Homo sapiens) | inhibition at 2 µM (CYP19 (aromatase)) [%] | SMILES | CC50 at 24 h [3] [µM]
 | 1880 | 1020 | 1.9 |  | c1ccc(-c2ccc(Oc3cccnc3)cn2)cc1 | 
 | 302 | 87 | 3.5 |  | c1ccc(-c2ncc(Cn3ccnc3)c3ccccc23)cc1 | 
 | 25 | 21 | 1.2 |  | c1ccc(-c2ccc(C(C3CC3)n3ccnc3)cn2)cc1 (configuration not stated) | 
 |  |  |  |  | COc1cccc2c1C(=O)c1c(O)c3c(c(O)c1C2=O)C[C@@](O)(C(=O)CO)C[C@@H]3O[C@H]1C[C@H](N)[C@H](O)[C@H](C)O1 [DOXORUBICIN] | 4.3
 | 621 | 98 | 6.4 |  | c1ccc(-c2ccc(Cc3ccncc3)cn2)cc1 | 
 | 19 | 8 | 2.4 |  | Cc1ccncc1Cc1ccc(-c2ccccc2)nc1 | 
 | 3110 | 240 | 12.9 |  | c1ccc(-c2ccc(Cc3cncnc3)cn2)cc1 | 
 | 1420 | 107 | 13.3 |  | c1ccc(-c2ccc(Cn3ccnc3)cn2)cc1 | 
 | 2920 | 427 | 6.9 |  | NC(=O)c1cncc(Cc2ccc(-c3ccccc3)nc2)c1 | 
 | 92 | 28 | 3.4 |  | CCC(c1ccc(-c2ccccc2)nc1)n1ccnc1 (configuration not stated) | 
 | 110 | 124 | 0.9 |  | c1ccc(-c2ccc(C(c3ccccc3)n3ccnc3)cn2)cc1 (configuration not stated) | 
 | 1020 | 181 | 5.6 |  | c1cn(Cc2ccc(-c3ccsc3)nc2)cn1 | 
13 | 200 | 33 | 6.1 | 1 | CC(c1ccc(-c2ccccc2)nc1)n1ccnc1 (configuration not stated) | 
 | 23 | 6 | 4.2 |  | c1ccc(-c2ccc(Cc3cncc4ccccc34)cn2)cc1 | 
 | 1020 | 610 | 1.7 |  | c1ccc(-c2cnc(Cn3ccnc3)cn2)cc1 | 

SMILES | inhibition at 2 µM (CYP17) [%] | IC50 [1] [nM] | IC50 [2] [nM] | Ratio IC50 (Homo sapiens) | inhibition at 2 µM (CYP19 (aromatase)) [%] | CC50 at 24 h [3] [µM]
c1ccc(-c2ncc(Cn3ccnc3)cn2)cc1 |  | > 5000 | 1120 | > 5 |  | 

Reference: ChEMBL document CHEMBL2417547 (J Med Chem, 2013)
